Assay results published in ChEMBL document CHEMBL1782036, “Atovaquone derivatives as potent cytotoxic and apoptosis inducing agents” (Bioorg Med Chem Lett, 2009).

Legend:
DU-145 [1] = assay: Growth inhibition of human DU145 cells after 72 hrs by MTT assay; assay type: functional, cell-based; conditions: DU-145, 72 h
In short: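 Du145 human prostate carcinoma cells were screened by MTT cell-growth inhibition assay. IC50 values are means of three experiments.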

DU-145 [2] = assay: Induction of apoptosis in human DU145 cells at 10 uM assessed as late apoptosis/ necrotic cells level after 72 hrs by AnnexinV conjugated 7- AAD staining by flow cytometry; assay type: functional
In short: (§1)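 Du145 cells were treated for 72 h and stained with Annexin V conjugate plus 7-AAD. Flow cytometry read PS externalization and membrane integrity, scoring cells as live (double negative), early apoptotic, or late apoptotic/necrotic (double positive). Untreated cells served as the control.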

DU-145 [3] = assay: Induction of apoptosis in human DU145 cells at 10 uM assessed as dead cell level after 72 hrs by AnnexinV conjugated 7- AAD staining by flow cytometry; assay type: functional
In short: (§2)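 Du145 human prostate carcinoma cells exposed to compound for 72 h, then stained with Annexin V and 7-AAD and analysed by flow cytometry. Annexin V detects phosphatidylserine externalised to the outer membrane leaflet, and 7-AAD enters only membrane-compromised cells. Dead cells were those positive for both stains. Untreated cells served as control.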

DU-145 [4] = assay: Induction of apoptosis in human DU145 cells at 5 uM assessed as late apoptosis/ necrotic cells level after 72 hrs by AnnexinV conjugated 7- AAD staining by flow cytometry; assay type: functional; in short: as §1
MCF7 = assay: Antiproliferative activity against human MCF7 cells after 72 hrs by MTT assay; assay type: functional, cell-based; conditions: MCF7, 72 h
DU-145 [5] = assay: Induction of apoptosis in human DU145 cells at 10 uM assessed as live cell level after 72 hrs by AnnexinV conjugated 7- AAD staining by flow cytometry; assay type: functional; in short: as §1
DU-145 [6] = assay: Induction of apoptosis in human DU145 cells at 5 uM assessed as dead cell level after 72 hrs by AnnexinV conjugated 7- AAD staining by flow cytometry; assay type: functional; in short: as §2
HT-29 = assay: Antiproliferative activity against human HT-29 cells after 72 hrs by MTT assay; assay type: functional, cell-based; conditions: HT-29, 72 h
HT-1080 = assay: Antiproliferative activity against human HT1080 cells after 72 hrs by MTT assay; assay type: functional, cell-based; conditions: HT-1080, 72 h
HeLa = assay: Antiproliferative activity against human HeLa cells after 72 hrs by MTT assay; assay type: functional, cell-based
DU-145 [7] = assay: Induction of apoptosis in human DU145 cells at 5 uM assessed as early apoptosis level after 72 hrs by AnnexinV conjugated 7- AAD staining by flow cytometry; assay type: functional; in short: as §1
SGC-7901 = assay: Antiproliferative activity against human SGC7901 cells after 72 hrs by MTT assay; assay type: functional, cell-based; conditions: SGC-7901, 72 h
A549 = assay: Antiproliferative activity against human A549 cells after 72 hrs by MTT assay; assay type: functional, cell-based; conditions: A549, 72 h
IMR-90 = assay: Antiproliferative activity against human IMR90 cells after 72 hrs by MTT assay; assay type: cell-based; conditions: IMR-90, 72 h
U-251 = assay: Antiproliferative activity against human U251 cells after 72 hrs by MTT assay; assay type: functional, cell-based; conditions: U-251, 72 h
DU-145 [8] = assay: Induction of apoptosis in human DU145 cells at 10 uM assessed as early apoptosis level after 72 hrs by AnnexinV conjugated 7- AAD staining by flow cytometry; assay type: functional; in short: as §1
[9] = Antiproliferative activity against human L78 cells after 72 hrs by MTT assay; assay type: functional, cell-based; conditions: L78, 72 h
HepG2 = assay: Antiproliferative activity against human HepG2 cells after 72 hrs by MTT assay; assay type: functional, cell-based; conditions: HepG2, 72 h
DU-145 [10] = assay: Induction of apoptosis in human DU145 cells at 5 uM assessed as live cell level after 72 hrs by AnnexinV conjugated 7- AAD staining by flow cytometry; assay type: functional; in short: as §1
MOLT-4 = assay: Antiproliferative activity against human MOLT4 cells after 72 hrs by MTT assay; assay type: functional, cell-based; conditions: MOLT-4, 72 h
KB = assay: Antiproliferative activity against human KB cells after 72 hrs by MTT assay; assay type: functional, cell-based
OS-RC-2 = assay: Antiproliferative activity against human OS-RC2 cells after 72 hrs by MTT assay; assay type: functional, cell-based; conditions: OS-RC-2, 72 h

`O=C1C=C(N2CCC(c3ccc(Cl)cc3)CC2)C(=O)c2ccccc21` gave an IC50 (DU-145 [1]) of 7.3 µM.
Work on `Cc1ccc(N2CCN(C3=CC(=O)c4ccccc4C3=O)CC2)cc1` yielded an IC50 (DU-145 [1]) of 8.2 µM.
`COc1ccc(N2CCN(C3=CC(=O)c4ccccc4C3=O)CC2)cc1` gave an IC50 (DU-145 [1]) of 46.1 µM.
Work on `COc1ccccc1N1CCN(C2=CC(=O)c3ccccc3C2=O)CC1` yielded an IC50 (DU-145 [1]) of 8 µM.
`O=C1C(N2CCN(c3ccccc3)CC2)=CC(=O)c2c(O)cccc21` showed an IC50 (DU-145 [1]) of 15.2 µM.
`O=C1C=C(N2CCC(c3ccc(Cl)cc3)CC2)C(=O)c2c(O)cccc21` gave an Activity (DU-145 [2]) of 87.96%, an Activity (DU-145 [3]) of 1.21% and an Activity (DU-145 [4]) of 35.95%. For the same molecule, the IC50 (MCF7) was 20.5 µM, the Activity (DU-145 [5]) was 1.95% and the IC50 (DU-145 [1]) was 2.6 µM. The Activity (DU-145 [6]) was 4.69%, the IC50 (HT-29) was 6.9 µM and the IC50 (HT-1080) was 22.4 µM. For the same molecule, the IC50 (HeLa) was 18.2 µM, the Activity (DU-145 [7]) was 7.22% and the IC50 (SGC-7901) was greater than 50 µM. The IC50 (A549) was 17.2 µM, the IC50 (IMR-90) was greater than 50 µM and the IC50 (U-251) was 6.1 µM. It also gave an Activity (DU-145 [8]) of 8.88%, an IC50 [9] of 40.6 µM and an IC50 (HepG2) of 5.4 µM. The Activity (DU-145 [10]) was 52.14%, the IC50 (MOLT-4) was greater than 50 µM and the IC50 (KB) was 14 µM. The IC50 (OS-RC-2) was 5.2 µM.
Molecule `O=C1C=C(N2CCC(c3ccccc3)CC2)C(=O)c2c(O)cccc21` has an Activity (DU-145 [2]) of 38.3%, an Activity (DU-145 [3]) of 7.68% and an Activity (DU-145 [4]) of 37.56%. For the same molecule, the IC50 (MCF7) was 8.8 µM, the Activity (DU-145 [5]) was 50.85% and the IC50 (DU-145 [1]) was 3 µM. For the same molecule, the Activity (DU-145 [6]) was 5.57%, the IC50 (HT-29) was 5.4 µM and the IC50 (HT-1080) was 11.1 µM. The IC50 (HeLa) was 8.6 µM, the Activity (DU-145 [7]) was 3.87% and the IC50 (SGC-7901) was 11.1 µM. For the same molecule, the IC50 (A549) was greater than 50 µM, the IC50 (IMR-90) was greater than 50 µM and the IC50 (U-251) was 10.8 µM. For the same molecule, the Activity (DU-145 [8]) was 3.17%, the IC50 [9] was 13.4 µM and the IC50 (HepG2) was 9.7 µM. The Activity (DU-145 [10]) was 53.01%, the IC50 (MOLT-4) was 2.7 µM and the IC50 (KB) was 2.2 µM. It also gave an IC50 (OS-RC-2) of 0.7 µM.
`COc1ccccc1N1CCN(C2=CC(=O)c3cccc(O)c3C2=O)CC1` showed an Activity (DU-145 [2]) of 62.93%, an Activity (DU-145 [3]) of 3.4% and an Activity (DU-145 [4]) of 42.79%. The IC50 (MCF7) was 5.6 µM, the Activity (DU-145 [5]) was 23.55% and the IC50 (DU-145 [1]) was 1.8 µM. For the same molecule, the Activity (DU-145 [6]) was 5.08%, the IC50 (HT-29) was 2.8 µM and the IC50 (HT-1080) was 5.1 µM. The IC50 (HeLa) was 6.5 µM, the Activity (DU-145 [7]) was 5.88% and the IC50 (SGC-7901) was 6.8 µM. It also gave an IC50 (A549) of 3.6 µM, an IC50 (IMR-90) greater than 50 µM and an IC50 (U-251) of 4.4 µM. For the same molecule, the Activity (DU-145 [8]) was 10.13%, the IC50 [9] was 4.6 µM and the IC50 (HepG2) was 3.9 µM. It also gave an Activity (DU-145 [10]) of 46.26%, an IC50 (MOLT-4) of 25.8 µM and an IC50 (KB) of 2.8 µM. The IC50 (OS-RC-2) was 1.9 µM.
`Cc1ccccc1C1CCN(C2=CC(=O)c3ccccc3C2=O)CC1` showed an IC50 (DU-145 [1]) of 6.1 µM.
For `COc1cccc2c1C(=O)c1c(O)c3c(c(O)c1C2=O)C[C@@](O)(C(=O)CO)C[C@@H]3O[C@H]1C[C@H](N)[C@H](O)[C@H](C)O1` [DOXORUBICIN], the IC50 (HT-29) was 1.3 µM, the IC50 (HT-1080) was 0.1 µM and the IC50 (SGC-7901) was 0.9 µM. For the same molecule, the IC50 (IMR-90) was 1 µM, the IC50 (U-251) was 0.6 µM and the IC50 [9] was 2.4 µM. It also gave an IC50 (MOLT-4) of 0.002 µM and an IC50 (OS-RC-2) of 5.4 µM.
Work on `COc1cccc(N2CCN(C3=CC(=O)c4ccccc4C3=O)CC2)c1` yielded an IC50 (DU-145 [1]) of 15 µM.
For `O=C1C(N2CCN(c3ccc(F)cc3)CC2)=CC(=O)c2c(O)cccc21`, the IC50 (DU-145 [1]) was 22.4 µM.
`O=C1C=C(N2CCN(c3ccccc3)CC2)C(=O)c2ccccc21` showed an IC50 (DU-145 [1]) of 9.9 µM.
In the case of `Cc1ccccc1N1CCN(C2=CC(=O)c3ccccc3C2=O)CC1`, the IC50 (DU-145 [1]) is reported as 5.7 µM.
Work on `COc1ccc(N2CCN(C3=CC(=O)c4ccccc4C3=O)CC2)cc1OC` yielded an IC50 (DU-145 [1]) of 17.8 µM.
